What is called IC50 is the concentration that gives 50% inhibition. Low values mean higher potency, high ones lower potency.

The structures appear in SMILES notation. Active and inactive are the calls of the source. The rule behind the calls is not given here.

For 13 compounds, IC50 and Activity results are on record in ChEMBL document CHEMBL1148198, “Inhibition of HIV-1 envelope-mediated fusion by synthetic batzelladine analogues” (J Nat Prod, 2004).

System in the first test: not listed separately
In words: (§1) Inhibition of HIV1 envelope glycoprotein gp160-mediated cell fusion by cell-cell fusion assay. More on the design: species or system Human immunodeficiency virus 1. Summed up: (§2)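 Cell-cell fusion driven by HIV-1 Env from LAV (X4) and SF162 (R5) strains. Inhibitor added to wells at increasing concentrations; run in duplicate on at least two separate days. Percent fusion fitted by nonlinear least squares to % fusion = 100/(1 + KA[I]), where KA is the equilibrium association constant for inhibitor binding to gp120.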
`CCCCCCCCC[C@@H]1C[C@@H]2CC[C@H]3C(C(=O)OC(C)(C)C)=C(C)NC(=[N+]23)N1` returned an IC50 of 3.5 µM. That is a single-digit micromolar value.

`CCCCCCCCC[C@H](O)C[C@@H]1CC[C@H]2C(C(=O)O[C@@H](C)CCCCC[C@@H]3C[C@@H]4CC[C@@H]5C[C@H](C)NC(=[N+]54)N3)=C(C)NC(N)=[N+]12` showed an IC50 of 7.7 µM. The same measure, in the same setting: to `CCCCCCCCC[C@@H]1C[C@@H]2CC[C@H]3[C@H](C(=O)O[C@H](C)CCCCC[C@@H]4C[C@@H]5CC[C@@H]6C[C@H](C)NC(=[N+]65)N4)[C@H](C)NC(=[N+]23)N1` belongs 2.5 µM; to `CCCCCCCCC[C@@H]1C[C@@H]2CC[C@H]3[C@H](C(=O)O[C@H](C)CCCCC[C@@H]4C[C@@H]5CC[C@@H]6C[C@H](C)NC(=[N+]65)N4)[C@@H](C)NC(=[N+]23)N1`, 3 µM. The same measure, in the same setting: to `CC(=O)CC(=O)O[C@@H](C)CCCCC[C@H]1C[C@H]2CC[C@H]3C[C@@H](C)NC(=[N+]23)N1` belongs 5.3 µM. The same measure, in the same setting: to `C=CCOC(=O)C1=C(CCCCC[C@@H](C)O[Si](C)(C)C(C)(C)C)NC2=[N+]3[C@H](CC[C@@H]13)C[C@H](C)N2` belongs 4.5 µM; to `CC(=O)CC(=O)O[C@@H](C)CCCCC[C@@H]1C[C@@H]2CC[C@@H]3C[C@H](C)NC(=[N+]32)N1`, 17 µM; to `CCCCCCCCC[C@@H]1C[C@@H]2CC[C@H]3C(C(=O)O[C@@H](C)CCCCC[C@@H]4C[C@@H]5CC[C@@H]6C[C@H](C)NC(=[N+]65)N4)=C(C)NC(=[N+]23)N1`, 1.8 µM. For `CCCCCCCCC[C@@H]1C[C@@H]2CCC3=C(C(=O)O[C@H](C)CCCCC[C@@H]4C[C@@H]5CC[C@@H]6C[C@H](C)NC(=[N+]65)N4)[C@@H](C)NC(=[N+]32)N1`, half-maximal inhibition (IC50) was put at 0.8 µM. On the same count and under the same terms, to `CCCCCCCCC[C@H](O)C[C@@H]1CC[C@H]2C(C(=O)O[C@H](C)CCCCC[C@H]3C[C@H]4CC[C@H]5C[C@@H](C)NC(=[N+]45)N3)=C(C)NC(N)=[N+]12` belongs 6.2 µM.

The next test concerns Human immunodeficiency virus 1. The test is described as §1. In outline: as §2
On to `CCCCCCCCC[C@H]1C[C@H]2CC[C@H]3C(C(=O)OCc4ccc(COC(=O)C5=C(C)NC6=[N+]7[C@H](CC[C@@H]57)C[C@H](CCCCCCCCC)N6)cc4)=C(C)NC(=[N+]23)N1`, for which the result was inactive. Still for that read-out and setting: with `CCCCCCCCC[C@H]1C[C@H]2CC[C@H]3C(C(=O)OCCCCCCCCOC(=O)C4=C(C)NC5=[N+]6[C@H](CC[C@@H]46)C[C@H](CCCCCCCCC)N5)=C(C)NC(=[N+]23)N1` the entry was “inactive”.

The subject of another test is Human immunodeficiency virus 1. In words: Inhibition of HIV1 envelope glycoprotein gp160-mediated cell fusion at 100 µM by cell-cell fusion assay.
As for `CCCCCCCCC[C@H]1C[C@H]2CC[C@H]3C(C(=O)OCc4ccc(COC(=O)C5=C(C)NC6=[N+]7[C@H](CC[C@@H]57)C[C@H](CCCCCCCCC)N6)cc4)=C(C)NC(=[N+]23)N1`, the outcome was inactive. Same read-out and setting: with `CCCCCCCCCC1=C(C(=O)OCc2ccc(COC(=O)C3=C(CCCCCCCCC)NC4=[N+]5[C@H](CC[C@@H]35)C[C@H](CCCCCCC)N4)cc2)[C@@H]2CC[C@@H]3C[C@H](CCCCCCC)NC(=[N+]32)N1` the entry was “inactive”.
